Converted amounts (≈) assume the structure as drawn. “And” between values parts separate entries of the source, which are not always exact repeats. Identical values can stand only once. “Also recorded” adds a separate entry of the source.
Experiments:
[1] = system: Ancylostoma ceylanicum and Trichuris muris; settings: encapsulated monoterpene, in vitro; ref Mirza et al., 2020; cited from earlier work
[2] = system: Teladorsagia circumcincta; settings: in vitro; ref Helal et al., 2020; cited from earlier work
[3] = rats, cited from earlier work
[4] = system: Trichostrongylus axei; settings: in vitro; ref Helal et al., 2020; cited from earlier work
[5] = system: Caenorhabditis elegans; settings: read-out: LC50 (mortality); in vitro; ref Abdel-Rahman et al., 2013; cited from earlier work
[6] = GNL plasma levels after yeast-encapsulated GNL in the FEC trial; type: in vivo, Corriedale lambs; settings: lambs; yeast-encapsulated GNL 100 mg/kg oral, four doses every 24 h
[7] = type: in vivo, Corriedale lambs; settings: lambs
[8] = system: FMO; assay: FMO-dependent metabolism: BZ N-oxidase activity in sheep liver microsomes; type: in vitro ADME
[9] = system: Haemonchus contortus; settings: in vitro; ref Helal et al., 2020; cited from earlier work
[10] = system: Haemonchus contortus; assay: Fecal egg count reduction in lambs infected with resistant H. contortus; type: in vivo
Outline: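 Corriedale lambs artificially infected with a resistant H. contortus isolate received yeast-encapsulated test compound, 100 mg/kg orally, as four doses every 24 h. Faeces were sampled on days −1, 7 and 14, and epg was counted by modified McMaster (sensitivity 10 epg). FECR was calculated per McKenna from arithmetic mean epg: day −1 (T1) versus days 7 and 14 (T2).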

[11] = ref Miró et al., 2020b; cited from earlier work
[12] = system: sheep liver microsomes; settings: ref Miró et al. 2020b, 2020c; cited from earlier work
[13] = system: ruminal incubations; settings: ref Miró et al., 2020b; cited from earlier work
[14] = system: FMO; settings: sheep liver microsomes, ref Miró et al. 2020b, 2020c; cited from earlier work
[15] = system: gram-positive and negative bacteria; settings: ref Nagoor Meeran et al., 2017; cited from earlier work
[16] = biological target: T1, CYP1A1 (Ovis aries, UniProt P56591); settings: sheep liver microsomes, ref Miró et al. 2020b, 2020c; cited from earlier work
T1 sequence (P56591 1-519): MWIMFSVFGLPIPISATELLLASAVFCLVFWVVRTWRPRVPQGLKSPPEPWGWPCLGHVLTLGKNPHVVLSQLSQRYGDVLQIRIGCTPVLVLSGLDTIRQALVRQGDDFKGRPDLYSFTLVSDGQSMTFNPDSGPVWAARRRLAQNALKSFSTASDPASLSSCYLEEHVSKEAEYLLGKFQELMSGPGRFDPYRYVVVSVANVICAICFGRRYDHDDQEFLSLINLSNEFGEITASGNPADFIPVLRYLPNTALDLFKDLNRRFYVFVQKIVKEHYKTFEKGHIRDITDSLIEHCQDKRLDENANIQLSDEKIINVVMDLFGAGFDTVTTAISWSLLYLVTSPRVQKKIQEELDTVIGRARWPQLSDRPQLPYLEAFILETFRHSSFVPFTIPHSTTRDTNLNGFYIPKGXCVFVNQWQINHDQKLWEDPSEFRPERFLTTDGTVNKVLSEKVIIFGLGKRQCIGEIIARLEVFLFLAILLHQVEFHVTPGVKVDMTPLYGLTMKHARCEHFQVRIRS

[17] = system: Rhipicephalus microplus; settings: encapsulated in Saccharomyces cerevisiae; ref da Silva Lima et al., 2017; cited from earlier work

CC(C)=CCC/C(C)=C/CO [GNL, 3,7-dimethylocta-trans-2,6-dien-1-ol]
classification of action [1]: fast acting at a moderately high dose | reduction of larval motility [2]: 94% | elimination half-life ([3]; intravenous infusion of 12.5 mg, ref Pavan et al. (2018)): about 12 min | time at which Cmax in the bloodstream was achieved ([3]; oral administration, ref Pavan et al., 2018): 30 min | reduction of larval motility [4]: 90% | LC50 [5]: 14 µg/mL (≈ 90.8 µM) | time of GNL detection in plasma [6]: detected in plasma only at 1 h post-treatment; also recorded: detected in plasma only at 1 h post-administration | mean GNL plasma concentration expressed ([7]; 1 h after second oral dose of GNL 100 mg/kg): 0.02 mM | mean GNL plasma concentration ([7]; 1 h after second oral dose of GNL 100 mg/kg (emulsion)): 3.04 ± 1.33 µg/mL and 3.04 µg/mL | BZ N-oxidase activity, lower compared to absence of GNL ([8]; 0.2 mM GNL): 65.5 ± 13.6% | BZ N-oxidase activity (FMO pathway), lower compared to absence of GNL ([8]; 2 mM GNL): 84.5 ± 4.84% and 84.5% | reduction of larval motility [9]: 82% | effect on fecal egg counts ([10]; 7 and 14 days after first dose, four doses of GNL): did not significantly decrease | FECR (fecal egg count reduction), in vivo efficacy ([10]; day 14, lambs, GNL 100 mg/kg oral x 4, 95% LCL-UCL 0-82.3): 40.5%

Cc1ccc(C(C)C)c(O)c1 [TML, thymol]
effect on systemic exposure of ABZ metabolites [11]: did not improve | effect on S-oxygenation of ABZ [12]: delayed | effect on formation of ABZ from ABZSO [13]: completely abolish | effect on FMO-dependent metabolism [14]: inhibited | MIC [15]: 150 µg/mL (≈ 999 µM) | effect on CYP1A1-dependent metabolism [16]: inhibited

Cc1ccc(C(C)C)cc1O [carvacrol]
decrease of LC50 after encapsulation compared to non-encapsulated [17]: 2.5 fold
